According to ChEMBL document CHEMBL4152256, “Structure-activity relationship of new antimalarial 1-aryl-3-susbtituted propanol derivatives: Synthesis, preliminary toxicity profiling, parasite life cycle stage studies, target exploration, and targeted delivery” (Eur J Med Chem, 2018):

Legend:
[1] = Genotoxicity in Salmonella typhimurium TA1535 harboring pSK1002 assessed as survival at 0.063 mg/ml in presence of Sprague-Dawley rat liver S9 fraction after by SOS/umu assay relative to control; assay type: toxicity, organism-based; details: salmonella enterica subsp. enterica serovar typhimurium, read-out: Survival
[2] = Genotoxicity in Salmonella typhimurium TA1535 harboring pSK1002 assessed as survival at 0.016 mg/ml in absence of Sprague-Dawley rat liver S9 fraction after by SOS/umu assay relative to control; assay type: toxicity, organism-based; details: salmonella enterica subsp. enterica serovar typhimurium, read-out: Survival
[3] = Genotoxicity in Salmonella typhimurium TA1535 harboring pSK1002 assessed as survival at 0.004 mg/ml in presence of Sprague-Dawley rat liver S9 fraction after by SOS/umu assay relative to control; assay type: toxicity, organism-based; details: salmonella enterica subsp. enterica serovar typhimurium, read-out: Survival
[4] = Genotoxicity in Salmonella typhimurium TA1535 harboring pSK1002 assessed as umu gene induction at 0.008 mg/ml in presence of Sprague-Dawley rat liver S9 fraction after by SOS/umu assay relative to control; assay type: toxicity, organism-based; details: salmonella enterica subsp. enterica serovar typhimurium, read-out: FC
[5] = Genotoxicity in Salmonella typhimurium TA1535 harboring pSK1002 assessed as survival at 0.031 mg/ml in presence of Sprague-Dawley rat liver S9 fraction after by SOS/umu assay relative to control; assay type: toxicity, organism-based; details: salmonella enterica subsp. enterica serovar typhimurium, read-out: Survival
[6] = system: Plasmodium falciparum; test: Antiplasmodial activity against multidrug-resistant Plasmodium falciparum FCR-3 by [3H]-hypoxanthine incorporation assay; assay type: functional, organism-based, FCR-3/Gambia; details: Plasmodium falciparum, FCR-3/Gambia
Method in brief: (§1)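 Blood-stage P. falciparum 3D7 and FCR-3 were tested by a modified [3H]-hypoxanthine incorporation assay. Chloroquine was the reference in all runs.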

[7] = Genotoxicity in Salmonella typhimurium TA1535 harboring pSK1002 assessed as umu gene induction at 0.125 mg/ml in absence of Sprague-Dawley rat liver S9 fraction after by SOS/umu assay relative to control; assay type: toxicity, organism-based; details: salmonella enterica subsp. enterica serovar typhimurium, read-out: FC
[8] = Genotoxicity in Salmonella typhimurium TA1535 harboring pSK1002 assessed as survival at 0.008 mg/ml in absence of Sprague-Dawley rat liver S9 fraction after by SOS/umu assay relative to control; assay type: toxicity, organism-based; details: salmonella enterica subsp. enterica serovar typhimurium, read-out: Survival
[9] = Genotoxicity in Salmonella typhimurium TA1535 harboring pSK1002 assessed as survival at 0.004 mg/ml in absence of Sprague-Dawley rat liver S9 fraction after by SOS/umu assay relative to control; assay type: toxicity, organism-based; details: salmonella enterica subsp. enterica serovar typhimurium, read-out: Survival
[10] = Genotoxicity in Salmonella typhimurium TA1535 harboring pSK1002 assessed as survival at 0.125 mg/ml in absence of Sprague-Dawley rat liver S9 fraction after by SOS/umu assay relative to control; assay type: toxicity, organism-based; details: salmonella enterica subsp. enterica serovar typhimurium, read-out: Survival
[11] = Genotoxicity in Salmonella typhimurium TA1535 harboring pSK1002 assessed as umu gene induction at 0.031 mg/ml in absence of Sprague-Dawley rat liver S9 fraction after by SOS/umu assay relative to control; assay type: toxicity, organism-based; details: salmonella enterica subsp. enterica serovar typhimurium, read-out: FC
[12] = Genotoxicity in Salmonella typhimurium TA1535 harboring pSK1002 assessed as umu gene induction at 0.031 mg/ml in presence of Sprague-Dawley rat liver S9 fraction after by SOS/umu assay relative to control; assay type: toxicity, organism-based; details: salmonella enterica subsp. enterica serovar typhimurium, read-out: FC
[13] = Genotoxicity in Salmonella typhimurium TA1535 harboring pSK1002 assessed as survival at 0.001 mg/ml in absence of Sprague-Dawley rat liver S9 fraction after by SOS/umu assay relative to control; assay type: toxicity, organism-based; details: salmonella enterica subsp. enterica serovar typhimurium, read-out: Survival
[14] = Selectivity index, ratio of CC50 for human HepG2A16 cells by MTT assay to IC50 for multidrug-resistant Plasmodium falciparum FCR-3; assay type: toxicity; details: HepG2A16 cells, read-out: Ratio CC50/IC50
Method in brief: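 HepG2-A16 human hepatoma cells were tested by MTT viability assay to give CC50. Blood-stage activity was measured against the multidrug-resistant P. falciparum FCR-3 strain by [3H]-hypoxanthine incorporation to give IC50. SI = CC50 HepG2 / FCR-3 IC50.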

[15] = Genotoxicity in Salmonella typhimurium TA1535 harboring pSK1002 assessed as umu gene induction at 0.016 mg/ml in presence of Sprague-Dawley rat liver S9 fraction after by SOS/umu assay relative to control; assay type: toxicity, organism-based; details: salmonella enterica subsp. enterica serovar typhimurium, read-out: FC
[16] = Genotoxicity in Salmonella typhimurium TA1535 harboring pSK1002 assessed as umu gene induction at 0.063 mg/ml in absence of Sprague-Dawley rat liver S9 fraction after by SOS/umu assay relative to control; assay type: toxicity, organism-based; details: salmonella enterica subsp. enterica serovar typhimurium, read-out: FC
[17] = Cytotoxicity against human HepG2A16 cells by MTT assay; assay type: cell-based; details: HepG2A16 cells
Method in brief: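 MTT viability assay on HepG2-A16 cells, giving CC50 values.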

[18] = Genotoxicity in Salmonella typhimurium TA1535 harboring pSK1002 assessed as umu gene induction at 0.001 mg/ml in absence of Sprague-Dawley rat liver S9 fraction after by SOS/umu assay relative to control; assay type: toxicity, organism-based; details: salmonella enterica subsp. enterica serovar typhimurium, read-out: FC
[19] = Genotoxicity in Salmonella typhimurium TA1535 harboring pSK1002 assessed as survival at 0.031 mg/ml in absence of Sprague-Dawley rat liver S9 fraction after by SOS/umu assay relative to control; assay type: toxicity, organism-based; details: salmonella enterica subsp. enterica serovar typhimurium, read-out: Survival
[20] = Genotoxicity in Salmonella typhimurium TA1535 harboring pSK1002 assessed as survival at 0.016 mg/ml in presence of Sprague-Dawley rat liver S9 fraction after by SOS/umu assay relative to control; assay type: toxicity, organism-based; details: salmonella enterica subsp. enterica serovar typhimurium, read-out: Survival
[21] = Genotoxicity in Salmonella typhimurium TA1535 harboring pSK1002 assessed as umu gene induction at 0.004 mg/ml in presence of Sprague-Dawley rat liver S9 fraction after by SOS/umu assay relative to control; assay type: toxicity, organism-based; details: salmonella enterica subsp. enterica serovar typhimurium, read-out: FC
[22] = Genotoxicity in Salmonella typhimurium TA1535 harboring pSK1002 assessed as umu gene induction at 0.063 mg/ml in presence of Sprague-Dawley rat liver S9 fraction after by SOS/umu assay relative to control; assay type: toxicity, organism-based; details: salmonella enterica subsp. enterica serovar typhimurium, read-out: FC
[23] = Genotoxicity in Salmonella typhimurium TA1535 harboring pSK1002 assessed as umu gene induction at 0.125 mg/ml in presence of Sprague-Dawley rat liver S9 fraction after by SOS/umu assay relative to control; assay type: toxicity, organism-based; details: salmonella enterica subsp. enterica serovar typhimurium, read-out: FC
[24] = Genotoxicity in Salmonella typhimurium TA1535 harboring pSK1002 assessed as survival at 0.125 mg/ml in presence of Sprague-Dawley rat liver S9 fraction after by SOS/umu assay relative to control; assay type: toxicity, organism-based; details: salmonella enterica subsp. enterica serovar typhimurium, read-out: Survival
[25] = Genotoxicity in Salmonella typhimurium TA1535 harboring pSK1002 assessed as umu gene induction at 0.002 mg/ml in absence of Sprague-Dawley rat liver S9 fraction after by SOS/umu assay relative to control; assay type: toxicity, organism-based; details: salmonella enterica subsp. enterica serovar typhimurium, read-out: FC
[26] = Genotoxicity in Salmonella typhimurium TA1535 harboring pSK1002 assessed as umu gene induction at 0.002 mg/ml in presence of Sprague-Dawley rat liver S9 fraction after by SOS/umu assay relative to control; assay type: toxicity, organism-based; details: salmonella enterica subsp. enterica serovar typhimurium, read-out: FC
[27] = Genotoxicity in Salmonella typhimurium TA1535 harboring pSK1002 assessed as umu gene induction at 0.016 mg/ml in absence of Sprague-Dawley rat liver S9 fraction after by SOS/umu assay relative to control; assay type: toxicity, organism-based; details: salmonella enterica subsp. enterica serovar typhimurium, read-out: FC
[28] = system: Plasmodium falciparum; test: Antiplasmodial activity against chloroquine-sensitive Plasmodium falciparum 3D7 by [3H]-hypoxanthine incorporation assay; assay type: functional, organism-based; details: Plasmodium falciparum, 3D7; method in brief: as §1
[29] = Genotoxicity in Salmonella typhimurium TA1535 harboring pSK1002 assessed as survival at 0.008 mg/ml in presence of Sprague-Dawley rat liver S9 fraction after by SOS/umu assay relative to control; assay type: toxicity, organism-based; details: salmonella enterica subsp. enterica serovar typhimurium, read-out: Survival

| Compound | viability at 0.063 mg/ml [1] [%] | viability at 0.016 mg/ml [2] [%] | viability at 0.004 mg/ml [3] [%] | fold induction at 0.008 mg/ml [4] | viability at 0.031 mg/ml [5] [%] | IC50 [6] [nM] | fold induction at 0.125 mg/ml [7] | viability at 0.008 mg/ml [8] [%] | viability at 0.004 mg/ml [9] [%] | viability at 0.125 mg/ml [10] [%] | fold induction at 0.031 mg/ml [11] | fold induction at 0.031 mg/ml [12] | viability at 0.001 mg/ml [13] [%] | selectivity ratio [14] | fold induction at 0.016 mg/ml [15] | fold induction at 0.063 mg/ml [16] | CC50 [17] [nM] | fold induction at 0.001 mg/ml [18] | viability at 0.031 mg/ml [19] [%] | viability at 0.016 mg/ml [20] [%] | further results |
| --- | --- | --- | --- | --- | --- | --- | --- | --- | --- | --- | --- | --- | --- | --- | --- | --- | --- | --- | --- | --- | --- |
| COc1ccccc1C1=CCN(CCC(O)c2ccc(F)cc2)CC1 (stereo not drawn) | 91 | 106 | 82.3 | 1 | 81.8 | 1320 | 1 | 111 | 104 | 107 | 1 | 1 | 114 | 51 | 1.2 | 0.9 | 67000 | 1 | 114 | 78.9 | fold induction at 0.004 mg/ml [21]: 1.1; fold induction at 0.063 mg/ml [22]: 0.9; fold induction at 0.125 mg/ml [23]: 1; viability at 0.125 mg/ml [24]: 88.5%; fold induction at 0.002 mg/ml [25]: 1.1; fold induction at 0.002 mg/ml [26]: 1.1; fold induction at 0.016 mg/ml [27]: 1; IC50 [28]: 2820 nM; viability at 0.008 mg/ml [29]: 88.3% |
| Nc1ccc(N2CCC(NCCC(O)c3ccc(F)c4ccccc34)CC2)c(C(F)(F)F)c1 (stereo not drawn) | 55.7 | 28.3 | 116 | 1.1 | 39.1 | 80 | 0.4 | 27.7 | 38.7 | 32.4 | 0.7 | 1 | 101 | 137 | 1.4 | 0.6 | 11000 | 1.1 | 31.5 | 32.4 | fold induction at 0.004 mg/ml [21]: 1.1; fold induction at 0.063 mg/ml [22]: 0.4; fold induction at 0.125 mg/ml [23]: 0.1; viability at 0.125 mg/ml [24]: 107%; fold induction at 0.002 mg/ml [25]: 0.7; fold induction at 0.002 mg/ml [26]: 1.4; fold induction at 0.016 mg/ml [27]: 0.8; IC50 [28]: 140 nM; viability at 0.008 mg/ml [29]: 104% |
